Laboratory results taken from ChEMBL document CHEMBL4038305, “Benzoxaborole Antimalarial Agents. Part 5. Lead Optimization of Novel Amide Pyrazinyloxy Benzoxaboroles and Identification of a Preclinical Candidate” (J Med Chem, 2017).
Calls of active or inactive are those of the source. No cut-off for these calls is given here.

How the values were obtained:
Plasmodium berghei [1] = assay: Antimalarial activity against Plasmodium berghei infected in Swiss Webster mouse assessed as mouse survival rate at 1 mg/kg administered once daily via oral gavage for 4 consecutive days beginning 1 hr after infection measured on day 6 post infection relative to control; assay type: functional
Procedure, shortened: (§1)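 Mice given an intraperitoneal injection of P. berghei-infected erythrocytes taken from a previously infected animal. Oral dosing once daily for 4 consecutive days, starting 1 h after infection. Vehicle: polyethylene glycol 300/propylene glycol/water (weight ratio 55/25/20). Percent survival recorded daily from day 4 to day 20. Chloroquine 30 mg/kg and vehicle-only groups served as controls.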

Plasmodium berghei [2] = assay: Antimalarial activity against Plasmodium berghei infected in Swiss Webster mouse assessed as mouse survival rate at 0.3 mg/kg administered once daily via oral gavage for 4 consecutive days beginning 1 hr after infection measured on day 7 post infection relative to control; assay type: functional; procedure, shortened: as §1
Plasmodium berghei [3] = assay: Antimalarial activity against Plasmodium berghei infected in Swiss Webster mouse assessed as mouse survival rate at 11 mg/kg administered once daily via oral gavage for 4 consecutive days beginning 1 hr after infection measured on day 14 post infection relative to control; assay type: functional; procedure, shortened: as §1
Plasmodium berghei [4] = assay: Antimalarial activity against Plasmodium berghei infected in Swiss Webster mouse assessed as mouse survival rate at 11 mg/kg administered once daily via oral gavage for 4 consecutive days beginning 1 hr after infection measured on day 13 post infection relative to control; assay type: functional; procedure, shortened: as §1
Plasmodium berghei [5] = assay: Antimalarial activity against Plasmodium berghei infected in Swiss Webster mouse assessed as mouse survival rate at 1.1 mg/kg administered once daily via oral gavage for 4 consecutive days beginning 1 hr after infection measured on day 7 post infection relative to control; assay type: functional; procedure, shortened: as §1
Plasmodium berghei [6] = assay: Antimalarial activity against Plasmodium berghei infected in Swiss Webster mouse assessed as mouse survival rate at 1.1 mg/kg administered once daily via oral gavage for 4 consecutive days beginning 1 hr after infection measured on day 6 post infection relative to control; assay type: functional; procedure, shortened: as §1
Plasmodium berghei [7] = assay: Antimalarial activity against Plasmodium berghei infected in Swiss Webster mouse assessed as mouse survival rate at 1.1 mg/kg administered once daily via oral gavage for 4 consecutive days beginning 1 hr after infection measured on day 4 post infection relative to control; assay type: functional; procedure, shortened: as §1
Salmonella typhimurium [8] = assay: Genotoxicity in Salmonella typhimurium TA100 assessed as number of revertants per plate at 5000 ug/plate in presence of rat liver S9 fraction by Ames test (reference value: 141 +/- 1); assay type: toxicity; details: salmonella enterica subsp. enterica serovar typhimurium
[9] = AUC in rat at 2000 mg/kg administered via oral gavage; assay type: ADME, organism-based; details: in vivo
[10] = Cmax in Sprague-Dawley rat plasma at 5 mg/kg, po via gavage by HPLC/MS analysis; assay type: ADME, organism-based; set-up: dose 5 mg/kg, route oral
Procedure, shortened: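 Female CD-1 mice, male SD rats and beagle dogs received 5 mg/kg either iv or by oral gavage. Vehicle was PEG 300/propylene glycol/water (55/25/20, pH 6). Blood was sampled and drug measured by HPLC-MS/MS.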

Lymphocyte [11] = assay: Genotoxicity in human lymphocytes assessed as replication index at 80 ug/mL after 3 hrs in absence of rat liver S9 fraction by micronucleus assay relative to control; assay type: toxicity, cell-based
Procedure, shortened: (§2)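 Human lymphocytes exposed for 3 h with or without rat liver S9, or 28 h without S9, with 1% DMSO as vehicle control. Replication index = (binucleated + 2 × multinucleated cells)/total cells. Cytotoxicity (%) = 100 − (RI treated/RI vehicle) × 100.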

Salmonella typhimurium [12] = assay: Genotoxicity in Salmonella typhimurium TA100 assessed as number of revertants per plate at 15 ug/plate in presence of rat liver S9 fraction by Ames test (reference value: 141 +/- 1); assay type: toxicity; details: salmonella enterica subsp. enterica serovar typhimurium
Salmonella typhimurium [13] = assay: Genotoxicity in Salmonella typhimurium TA100 assessed as number of revertants per plate at 1500 ug/plate in absence of rat liver S9 fraction by Ames test (reference value: 154 +/- 9); assay type: toxicity; details: salmonella enterica subsp. enterica serovar typhimurium
Salmonella typhimurium [14] = assay: Genotoxicity in Salmonella typhimurium TA1537 assessed as number of revertants per plate at 500 ug/plate in presence of rat liver S9 fraction by Ames test (reference value: 11 +/- 4); assay type: toxicity; details: salmonella enterica subsp. enterica serovar typhimurium
Salmonella typhimurium [15] = assay: Genotoxicity in Salmonella typhimurium TA1537 assessed as number of revertants per plate at 50 ug/plate in presence of rat liver S9 fraction by Ames test (reference value: 11 +/- 4); assay type: toxicity; details: salmonella enterica subsp. enterica serovar typhimurium
Salmonella typhimurium [16] = assay: Genotoxicity in Salmonella typhimurium TA100 assessed as number of revertants per plate at 1500 ug/plate in presence of rat liver S9 fraction by Ames test (reference value: 141 +/- 1); assay type: toxicity; details: salmonella enterica subsp. enterica serovar typhimurium
Salmonella typhimurium [17] = assay: Genotoxicity in Salmonella typhimurium TA1537 assessed as number of revertants per plate at 15 ug/plate in absence of rat liver S9 fraction by Ames test (reference value: 19 +/- 9); assay type: toxicity; details: salmonella enterica subsp. enterica serovar typhimurium
[18] = Volume of distribution at steady state in Sprague-Dawley rat at 5 mg/kg, iv by HPLC/MS analysis; assay type: ADME, organism-based; details: in vivo, read-out: Vdss
Lymphocyte [19] = assay: Genotoxicity in human lymphocytes assessed as increase in frequency of micronucleated cells at 80 ug/mL after 28 hrs in absence of rat liver S9 fraction by micronucleus assay (reference value: 0.74%); assay type: toxicity, cell-based
Lymphocyte [20] = assay: Genotoxicity in human lymphocytes assessed as replication index at 40 ug/mL after 28 hrs in absence of rat liver S9 fraction by micronucleus assay relative to control; assay type: toxicity, cell-based; procedure, shortened: as §2
Escherichia coli = assay: Genotoxicity in Escherichia coli WP2uvrA assessed as number of revertants per plate at 5000 ug/plate in absence of rat liver S9 fraction by Ames test (reference value: 45 +/- 9); assay type: toxicity
[21] = AUC (0 to infinity) in Beagle dog at 5 mg/kg, iv by HPLC/MS analysis; assay type: ADME, organism-based, Canis lupus familiaris; set-up: dose 5 mg/kg, time infinity, route intravenous; details: in vivo
Plasmodium falciparum [22] = assay: Antimalarial activity against Plasmodium falciparum 7G8 infected in human erythrocytes assessed as reduction in [3H]-hypoxanthine incorporation preincubated for 24 hrs followed by [3H]-hypoxanthine addition measured after 24 hrs by scintillation counting method; assay type: functional, cell-based
Lymphocyte [23] = assay: Genotoxicity in human lymphocytes assessed as increase in frequency of micronucleated cells at 160 ug/mL after 28 hrs in absence of rat liver S9 fraction by micronucleus assay (reference value: 0.74%); assay type: toxicity, cell-based
Salmonella typhimurium [24] = assay: Genotoxicity in Salmonella typhimurium TA98 assessed as number of revertants per plate at 50 ug/plate in presence of rat liver S9 fraction by Ames test (reference value: 19 +/- 8); assay type: toxicity; details: salmonella enterica subsp. enterica serovar typhimurium
Plasmodium falciparum [25] = assay: Antimalarial activity against Plasmodium falciparum 3D7 0087/N9 infected in NOD/SCID IL2R gamma null mouse assessed as decrease in parasitemia at 0.3 to 75 mg/kg up to 7 days post infection; assay type: functional, organism-based
Procedure, shortened: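 Human-erythrocyte-engrafted NODscidIL2Rγnull mice carrying P. falciparum Pf3D70087/N9 in peripheral blood; compound given orally once daily for four consecutive days.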

Salmonella typhimurium [26] = assay: Genotoxicity in Salmonella typhimurium TA100 assessed as number of revertants per plate at 500 ug/plate in presence of rat liver S9 fraction by Ames test (reference value: 141 +/- 1); assay type: toxicity; details: salmonella enterica subsp. enterica serovar typhimurium
[27] = Terminal half life in Beagle dog at 5 mg/kg, iv by HPLC/MS analysis; assay type: ADME, organism-based, Canis lupus familiaris; details: in vivo, read-out: beta t1/2 (converted)
Procedure, shortened: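 Female CD-1 mice, male SD rats or beagle dogs given 5 mg/kg by iv injection or oral gavage. Formulation was PEG300/propylene glycol/water 55/25/20, pH 6. Blood samples analysed by HPLC–MS/MS; parameters include AUC0-inf extrapolated to infinity and terminal half-life.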

Cc1c(Oc2cnc(C(=O)NC(C)CO)cn2)ccc2c1B(O)OC2 (stereo unspecified)
survival at 1 mg/kg (Plasmodium berghei [1]): 20% | survival at 0.3 mg/kg (Plasmodium berghei [2]): 20%

Cc1c(Oc2cnc(C(=O)N3CC(O)(C(C)C)C3)cn2)ccc2c1B(O)OC2
survival at 11 mg/kg (Plasmodium berghei [3]): 0% | survival at 11 mg/kg (Plasmodium berghei [4]): 20% | survival at 1.1 mg/kg (Plasmodium berghei [5]): 0% | survival at 1.1 mg/kg (Plasmodium berghei [6]): 100% | survival at 1.1 mg/kg (Plasmodium berghei [7]): 100%

Cc1c(Oc2cnc(C(=O)N3CC(C)(O)C3)cn2)ccc2c1B(O)OC2
Activity (Salmonella typhimurium [8]): 31 | AUC [9]: 742 µg·h/mL | Cmax [10]: 1700 ng/mL | Activity (Lymphocyte [11]): 3% | Activity (Salmonella typhimurium [12]): 149 | Activity (Salmonella typhimurium [13]): 133 | Activity (Salmonella typhimurium [14]): 17 | Activity (Salmonella typhimurium [15]): 9 | Activity (Salmonella typhimurium [16]): 144 | Activity (Salmonella typhimurium [17]): 10 | Vd [18]: 0.831 L/kg | Activity (Lymphocyte [19]): 1.28% | Activity (Lymphocyte [20]): 7% | Activity (Escherichia coli): 43 | AUC(0-inf) [21]: 168 µg·h/mL | IC50 (Plasmodium falciparum [22]): 35 nM | Activity (Lymphocyte [23]): 0.89% | Activity (Salmonella typhimurium [24]): 17 | Activity (Plasmodium falciparum [25]): Active | Activity (Salmonella typhimurium [26]): 132 | half-life [27]: 6.9 h

Cc1c(Oc2cnc(C(=O)N3CC(O)(C(F)(F)F)C3)cn2)ccc2c1B(O)OC2
survival at 1.1 mg/kg (Plasmodium berghei [5]): 0% | survival at 1.1 mg/kg (Plasmodium berghei [6]): 100% | survival at 1.1 mg/kg (Plasmodium berghei [7]): 100%
